Measured values from ChEMBL document CHEMBL1132215, “A new method for rapidly generating inhibitors of glyoxalase I inside tumor cells using S-(N-aryl-N-hydroxycarbamoyl)ethylsulfoxides” (J Med Chem, 1999).

Experiments:
[1] = Second-order rate constant for acyl-interchange reactions between glutathione and the compound; type: ADME
In short: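 Cell-free reaction with glutathione in 0.1 M potassium phosphate, pH 7.5, 5% ethanol, 25 °C. Under pseudo-first-order conditions (≥10-fold glutathione excess), derived from the first-order loss of reactants followed spectrophotometrically. For the slow ester analogue, taken instead from the initial rate of product appearance (~0.1% reaction) with 15-fold glutathione excess, followed by reverse-phase HPLC.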

[2] = tested on: L1210; assay: Rate constant from the plots of initial rates of disappearance of the drug inside L1210 cells versus extracellular concentration of prodrug.; type: functional, Mus musculus; settings: in the assay text read “appearance” for “disappearance”
In short: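 L1210 suspensions (~1.5 × 10^6 cells/mL) in RPMI 1640/10% heat-inactivated FCS with gentamycin, 37 °C, were given fixed prodrug levels. Aliquots taken over time were spun through silicone oil. Pellets were extracted with 70% ethanol and the glutathione conjugate was measured by C18 reverse-phase HPLC at 260 nm against standard curves. The constant is the slope of initial intracellular appearance rate versus extracellular prodrug concentration.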

[3] = tested on: L1210; assay: Concentration producing 50% growth inhibition of L1210 cells; type: functional; settings: Mus musculus
In short: (§1)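 Murine L1210 leukemia cells (NCI tumor repository) in log phase, kept in RPMI 1640 with […], 10% heat-inactivated fetal calf serum and gentamycin (10 µg/mL), 37 °C, 5% CO2. Seeded at 5000 cells/well with at least five drug levels in triplicate. Fresh drug added every 12 h. Cell density counted by Coulter Counter after 48 h. Percentage growth taken against time-zero and no-drug counts. Values interpolated from dose-response curves; mean and SD of three experiments on different days.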

[4] = tested on: L1210; assay: Concentration required to kill 50% L1210 cells; type: ADME, cell-based; settings: mouse
In short: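 Mouse L1210 leukemia cells in log growth, RPMI 1640 with 10% heat-inactivated fetal calf serum and gentamycin (10 µg/mL), 37 °C, 5% CO2. Seeded at 5000 cells/well with at least five drug levels in triplicate. Fresh drug added every 12 h. Cell density counted by Coulter Counter after 48 h, viability by trypan blue. LC50 (50% cell killing) interpolated from dose-response curve; three experiments on different days.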

[5] = tested on: L1210; assay: Concentration producing 100% tumor growth inhibition of L1210 cells; type: functional; settings: Mus musculus; in short: as §1

Row | Structure (SMILES) | k2 [1] | Rate constant [2] | GI50 [3] | LC50 [4] | TGI [5]
1 | CC[S+]([O-])C(=O)N(C)c1ccc(Cl)cc1 (stereo unspecified) | 2.33 M⁻¹ s⁻¹ |  |  |  | 
2 | Cl.NC(CCC(=O)NC(CSC(=O)N(O)c1ccc(Cl)cc1)C(=O)NCC(=O)OC1CCCC1)C(=O)OC1CCCC1 (stereo unspecified) |  | 0.59 min⁻¹ | 3.4 µM | 8.3 µM | 5.3 µM
3 | CCOC(=O)CNC(=O)C(CSC(=O)N(O)c1ccc(Cl)cc1)NC(=O)CCC(N)C(=O)OCC.Cl (stereo unspecified) |  | 0.1 min⁻¹ | 7 µM | 54 µM | 27 µM
4 | CC[S+]([O-])C(=O)N(O)c1ccc(Cl)cc1 (stereo unspecified) | 30.7 M⁻¹ s⁻¹ | 1.41 min⁻¹ | 0.5 µM | 13 µM | 3.9 µM
5 | CC[S+]([O-])C(=O)N(C)O (stereo unspecified) | 9.83 M⁻¹ s⁻¹ |  |  |  | 
6 | CCSC(=O)N(O)c1ccc(Cl)cc1 | 5.83e-06 M⁻¹ s⁻¹ |  |  |  | 
